Data: ChEMBL document CHEMBL1157169, “A class of novel nitronyl nitroxide labeling basic and acidic amino acids: synthesis, application for preparing ESR optionally labeling peptides, and bioactivity investigations” (Bioorg Med Chem, 2008)
Where a SMILES comes first, the peptide text is derived from it. The star is where a group is joined. X1 = CC1(C)N(O)C(c2ccc(OCCN*)cc2)=[N+]([O-])C1(C)C

Legend:
PC-12 [1] = test: Radical scavenging activity in rat PC12 cells assessed as inhibition of hydroxyl radical-induced cell damage by MTT assay; format: functional, cell-based
In short: (§1)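 PC12 cells grown in DMEM with 10% heat-inactivated horse serum, 5% FBS and 1.0 mM pyruvate at 37 °C, 5% CO2. Seeded at 20,000 cells/well on poly-L-lysine and attached 24 h. Pretreated 1 h with 12.5–200 µM compound. Damage induced by SNP 2 mM for 2 h (NO), H2O2 1 mM for 1 h, or H2O2 1 mM/Fe(II) 30 µM for 1 h (·OH). Media replaced, cells incubated 14 h, survival measured by MTT.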

PC-12 [2] = test: Radical scavenging activity in rat PC12 cells assessed as inhibition of hydrogen peroxide radical-induced cell damage by MTT assay; format: functional, cell-based; in short: as §1
PC-12 [3] = test: Radical scavenging activity in rat PC12 cells assessed as inhibition of nitric oxide radical-induced cell damage by MTT assay; format: functional, cell-based; in short: as §1
Aorta [4] = test: Nitric oxide radical scavenging activity in rat aortic strip assessed as inhibition of acetylcholine-induced vasorelaxation at 1 uM; format: functional, tissue-based
Aorta [5] = test: Nitric oxide radical scavenging activity in rat aortic strip assessed as inhibition of acetylcholine-induced vasorelaxation at 10 uM; format: functional, tissue-based
Aorta [6] = test: Nitric oxide radical scavenging activity in rat aortic strip assessed as inhibition of acetylcholine-induced vasorelaxation at 100 uM; format: functional, tissue-based
[7] = Aqueous stability assessed as decomposition time at pH 11.5; format: physicochemical; conditions: buffer
In short: (§2)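 Each sample dissolved in aqueous solution at pH 2.0, 7.4 or 11.5 (final 10^-2 mM) and held at room temperature for up to 200 h. Decomposition followed by TLC (CHCl3/CH3OH, 20:1). Value is the time at which decomposition appeared.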

[8] = Aqueous stability assessed as decomposition time at pH 2.0; format: physicochemical; conditions: buffer; in short: as §2
[9] = Aqueous stability assessed as decomposition time at pH 7.4; format: physicochemical; conditions: buffer; in short: as §2
Rattus norvegicus [10] = test: Antithrombotic activity in Wistar rat assessed as dry thrombus weight at 5 umol/kg
Blood [11] = test: Inhibition of 1 uM adenosine diphosphate-induced platelet aggregation in rabbit blood; format: functional, Oryctolagus cuniculus
In short: (§3)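 Platelet-rich plasma made by centrifuging normal rabbit blood anticoagulated with sodium citrate (3.8% final). Platelets adjusted to 2×10^5/µl with autologous plasma. Aggregation induced by PAF or ADP (final 10^-5–10^-7 M) and read by turbidimetry in an aggregometer. Maximal aggregation rate (Am%) taken as peak height of the curve.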

Blood [12] = test: Inhibition of 10 uM adenosine diphosphate-induced platelet aggregation in rabbit blood; format: functional, Oryctolagus cuniculus; in short: as §3
Blood [13] = test: Inhibition of 10 uM platelet activating factor-induced platelet aggregation in rabbit blood; format: functional, Oryctolagus cuniculus; in short: as §3
Blood [14] = test: Inhibition of 1 uM platelet activating factor-induced platelet aggregation in rabbit blood; format: functional, Oryctolagus cuniculus; in short: as §3
Rattus norvegicus [15] = test: Antithrombotic activity in Wistar rat assessed as wet thrombus weight at 5 umol/kg; format: functional
In short: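 Male Wistar rats (250–300 g) anesthetized with pentobarbital sodium (80.0 mg/kg, ip). The right carotid artery and left jugular vein were cannulated via a polyethylene tube containing a thread, filled with NS or compound dissolved in NS (vehicle NS). Blood shunted 15 min. The thread was weighed wet, then after 2 weeks in a desiccator weighed dry. n = 10, ANOVA.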

Blood [16] = test: Inhibition of 0.1 uM adenosine diphosphate-induced platelet aggregation in rabbit blood; format: functional, Oryctolagus cuniculus; in short: as §3
Blood [17] = test: Inhibition of 0.1 uM platelet activating factor-induced platelet aggregation in rabbit blood; format: functional, Oryctolagus cuniculus; in short: as §3

Q: What does the source list for `CC1(C)N(O)C(c2ccc(OCCNC(=O)CC[C@H](N)C(=O)N[C@@H](CS)C(=O)NCC(=O)O)cc2)=[N+]([O-])C1(C)C`?
A: EC50 (PC-12 [1]): 54.9 µM; EC50 (PC-12 [2]): 47 µM; EC50 (PC-12 [3]): 37.8 µM

Q: What does the source list for `CC1(C)N(O)C(c2ccc(OCC(=O)NCCCC[C@H](N)C(=O)O)cc2)=[N+]([O-])C1(C)C`?
A: inhibition (Aorta [4]): 25.4%; inhibition (Aorta [5]): 72.3%; inhibition (Aorta [6]): 98.6%; EC50 (PC-12 [1]): 98.8 µM; EC50 (PC-12 [2]): 29.9 µM; EC50 (PC-12 [3]): 90.6 µM

Q: Which results are given for `CC1(C)N(O)C(c2ccc(OCCNC(=O)CC[C@H](N)C(=O)N[C@H](CS)C(=O)NCC(=O)O)cc2)=[N+]([O-])C1(C)C`?
A: inhibition (Aorta [4]): 25.9%; inhibition (Aorta [5]): 72.2%; inhibition (Aorta [6]): 97.3%

Q: With `CC1(C)N(O)C=[N+]([O-])C1(C)C` as the compound, how does the Time [7] read?
A: 2.5 h

Q: What about the inhibition (Aorta [4]) of the same compound?
A: 1.7%

Q: What about the inhibition (Aorta [5]) of the same compound?
A: 8.6%

Q: What about the inhibition (Aorta [6]) of the same compound?
A: 31.2%

Q: What about the Time [8] of the same compound?
A: 2 h

Q: And the Time [9]?
A: 18 h

Q: Which dry thrombus weight (Rattus norvegicus [10]) does the source give for `N=C(N)NCCC[C@H](N)C(=O)NCC(=O)N[C@@H](CC(=O)O)C(=O)N[C@@H](CO)C(=O)O` here?
A: 4.22 mg

Q: And the “inhibition (INH)” value (Blood [11])?
A: 39.62%

Q: What about the inhibition (Aorta [4]) of the same compound?
A: 2.9%

Q: And the “inhibition (INH)” value (Blood [12])?
A: 51.5%

Q: What about the inhibition (Aorta [5]) of the same compound?
A: 4.3%

Q: What about the “inhibition (INH)” value (Blood [13]) of the same compound?
A: 53.69%

Q: What about the “inhibition (INH)” value (Blood [14]) of the same compound?
A: 36.47%

Q: What about the Activity (Rattus norvegicus [15]) of the same compound?
A: 27.9 mg

Q: And the “inhibition (INH)” value (Blood [16])?
A: 16.6%

Q: What about the “inhibition (INH)” value (Blood [17]) of the same compound?
A: 22.03%

Q: And the inhibition (Aorta [6])?
A: 8.9%

Q: Which results are given for `CC1(C)N(O)C(C(=O)O)=[N+]([O-])C1(C)C`?
A: Time [7]: 2.5 h; inhibition (Aorta [4]): 1.7%; inhibition (Aorta [5]): 25%; inhibition (Aorta [6]): 34.3%; Time [8]: 2 h; Time [9]: 18 h

Q: Which Time [7] does the source give for `CC1(C)N(O)C(CCl)=[N+]([O-])C1(C)C` here?
A: 2.5 h

Q: And the inhibition (Aorta [4])?
A: 1.6%

Q: What about the inhibition (Aorta [5]) of the same compound?
A: 7.7%

Q: And the inhibition (Aorta [6])?
A: 25%

Q: And the Time [8]?
A: 2 h

Q: What about the Time [9] of the same compound?
A: 18 h

Q: Which inhibition (Aorta [4]) does the source give for `CC1(C)N(O)C(c2ccc(OCC(=O)N[C@@H](CCCNC(=N)N)C(=O)O)cc2)=[N+]([O-])C1(C)C` here?
A: 7.8%

Q: What about the inhibition (Aorta [5]) of the same compound?
A: 10.7%

Q: What about the inhibition (Aorta [6]) of the same compound?
A: 15.9%

Q: And the EC50 (PC-12 [1])?
A: 101 µM

Q: What about the EC50 (PC-12 [2]) of the same compound?
A: 32.1 µM

Q: And the EC50 (PC-12 [3])?
A: 92.9 µM

Q: With `CC1(C)N(O)C(c2ccc(O)cc2)=[N+]([O-])C1(C)C` as the compound, how does the Time [7] read?
A: > 200 h

Q: And the dry thrombus weight (Rattus norvegicus [10])?
A: 6.8 mg

Q: And the “inhibition (INH)” value (Blood [11])?
A: 50.39%

Q: And the inhibition (Aorta [4])?
A: 26.1%

Q: What about the “inhibition (INH)” value (Blood [12]) of the same compound?
A: 49.28%

Q: What about the inhibition (Aorta [5]) of the same compound?
A: 73.1%

Q: What about the “inhibition (INH)” value (Blood [13]) of the same compound?
A: 54%

Q: And the “inhibition (INH)” value (Blood [14])?
A: 52.45%

Q: What about the Activity (Rattus norvegicus [15]) of the same compound?
A: 38.9 mg

Q: And the “inhibition (INH)” value (Blood [16])?
A: 49.01%

Q: And the “inhibition (INH)” value (Blood [17])?
A: 53.04%

Q: What about the inhibition (Aorta [6]) of the same compound?
A: 99.2%

Q: What about the Time [8] of the same compound?
A: > 200 h

Q: And the EC50 (PC-12 [1])?
A: 56.9 µM

Q: And the Time [9]?
A: > 200 h

Q: What about the EC50 (PC-12 [2]) of the same compound?
A: 49.1 µM

Q: And the EC50 (PC-12 [3])?
A: 40 µM

Q: With `CC1(C)N(O)C(c2ccc(OCCNC(=O)C[C@H](NC(=O)CNC(=O)[C@@H](N)CCCNC(=N)N)C(=O)N[C@@H](CO)C(=O)O)cc2)=[N+]([O-])C1(C)C` (H-RGD(X1)S-OH) as the compound, how does the dry thrombus weight (Rattus norvegicus [10]) read?
A: 4.08 mg

Q: What about the “inhibition (INH)” value (Blood [11]) of the same compound?
A: 39.43%

Q: And the inhibition (Aorta [4])?
A: 24%

Q: And the “inhibition (INH)” value (Blood [12])?
A: 50%

Q: What about the inhibition (Aorta [5]) of the same compound?
A: 71.3%

Q: And the “inhibition (INH)” value (Blood [13])?
A: 51.59%

Q: What about the “inhibition (INH)” value (Blood [14]) of the same compound?
A: 34.33%

Q: And the Activity (Rattus norvegicus [15])?
A: 25.01 mg

Q: And the “inhibition (INH)” value (Blood [16])?
A: 16.11%

Q: What about the “inhibition (INH)” value (Blood [17]) of the same compound?
A: 21.52%

Q: What about the inhibition (Aorta [6]) of the same compound?
A: 95.9%

Q: And the EC50 (PC-12 [1])?
A: 102 µM

Q: And the EC50 (PC-12 [2])?
A: 32 µM

Q: What about the EC50 (PC-12 [3]) of the same compound?
A: 92.9 µM

Q: What does the source list for `CC(C)(C)OC(=O)N[C@@H](CCCNC(=N)NC(=O)COc1ccc(C2=[N+]([O-])C(C)(C)C(C)(C)N2O)cc1)C(=O)O`?
A: inhibition (Aorta [4]): 24.1%; inhibition (Aorta [5]): 71.2%; inhibition (Aorta [6]): 95%; EC50 (PC-12 [1]): 102 µM; EC50 (PC-12 [2]): 32.4 µM; EC50 (PC-12 [3]): 93 µM

Q: For `CC(C)(C)OC(=O)N[C@@H](CCC(=O)NCCOc1ccc(C2=[N+]([O-])C(C)(C)C(C)(C)N2O)cc1)C(=O)O`, which inhibition (Aorta [4]) is on record?
A: 26%

Q: And the inhibition (Aorta [5])?
A: 72.4%

Q: What about the inhibition (Aorta [6]) of the same compound?
A: 96.9%

Q: And the EC50 (PC-12 [1])?
A: 59 µM

Q: What about the EC50 (PC-12 [2]) of the same compound?
A: 49.9 µM

Q: And the EC50 (PC-12 [3])?
A: 42.7 µM

Q: For `CC1(C)N(O)C(c2ccc(OCCNC(=O)C[C@H](N)C(=O)O)cc2)=[N+]([O-])C1(C)C`, which inhibition (Aorta [4]) is on record?
A: 26.7%

Q: What about the inhibition (Aorta [5]) of the same compound?
A: 72.8%

Q: What about the inhibition (Aorta [6]) of the same compound?
A: 97.5%

Q: What about the EC50 (PC-12 [1]) of the same compound?
A: 58.2 µM

Q: And the EC50 (PC-12 [2])?
A: 48.6 µM

Q: What about the EC50 (PC-12 [3]) of the same compound?
A: 42.3 µM
